The record followed here is ChEMBL document CHEMBL1932992, “Synthesis and anticonvulsant activity of 1-(8-(benzyloxy)quinolin-2-yl)-6-substituted-4,6-diazaspiro[2,4]heptane-5,7-diones” (Eur J Med Chem, 2012).

The subject of series [1] is Mus musculus. Description: Anticonvulsant activity in ip dosed Kunming mouse assessed as protection against maximal electroshock-induced seizure after 4 hrs. Type of series: functional. Conditions: read-out: MED. Summed up: (§1)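 Male Kunming mice (20 ± 2.0 g) received ip 30, 100 or 300 mg/kg as a suspension in 0.5% methylcellulose, one to four mice per dose. At 0.5 h and 4.0 h, a 60-Hz, 50-mA current was applied for 0.25 s via corneal electrodes. Protection meant no hindlimb tonic extension. The value is the minimal dose protecting half or more of the mice.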
In general terms: Protection in the maximal electroshock model is a classic sign of anticonvulsant action.

Series [2] has as its system Mus musculus. Description: Anticonvulsant activity in Kunming mouse assessed as protection against maximal electroshock-induced seizure at 300 mg/kg, ip after 0.5 hrs. Type of series: functional, organism-based. More on the design: dose 300 mg/kg. Put shortly:
as §1

For series [3], the system named is Mus musculus. Put plainly: Anticonvulsant activity in Kunming mouse assessed as protection against subcutaneous pentylenetetrazole-induced seizure at 300 mg/kg, ip after 0.5 hrs. In kind it is functional, organism-based. More on the design: dose 300 mg/kg. Summed up:
(§2)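 Male Kunming mice (20 ± 2.0 g) were given ip doses of 30, 100 or 300 mg/kg in 0.5% methylcellulose, one to four mice per dose. They were then challenged with subcutaneous pentylenetetrazole dissolved in 0.9% saline at 0.5 h and 4.0 h. Protection was the absence of even a threshold seizure (a single clonic spasm lasting at least 5 s). The value is the minimal dose active in half or more of the mice.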

Series [4] deals with Mus musculus. Description: Anticonvulsant activity in Kunming mouse assessed as protection against subcutaneous pentylenetetrazole-induced seizure at 300 mg/kg, ip after 4 hrs. In kind it is functional, organism-based. More on the design: dose 300 mg/kg. Summed up: as §2
Series [5] can be described thus: Neurotoxicity in ip dosed Kunming mouse assessed as minimal motor impairment after 0.5 hrs by rotarod test. In kind it is toxicity, organism-based. Conditions: in vivo.
Series [6] relates to Mus musculus. Put plainly: Anticonvulsant activity in ip dosed Kunming mouse assessed as protection against maximal electroshock-induced seizure after 0.5 hrs. In kind it is functional. Conditions: read-out: MED. Put shortly:
as §1

Series [7] relates to Mus musculus. Description: Anticonvulsant activity in Kunming mouse assessed as protection against maximal electroshock-induced seizure at 300 mg/kg, ip after 4 hrs. More on the design: dose 300 mg/kg. In kind it is functional, organism-based. Summed up:
as §1

Series [8] deals with Mus musculus. Put plainly: Anticonvulsant activity in ip dosed Kunming mouse assessed as protection against subcutaneous pentylenetetrazole-induced seizure after 0.5 hrs. Type of series: functional. Particulars: read-out: MED. Summed up: as §2
In series [9] the test system is Mus musculus. Put plainly: Neurotoxicity in Kunming mouse assessed as minimal motor impairment at 300 mg/kg, ip after 4 hrs by rotarod test. Type of series: toxicity, organism-based. More on the design: dose 300 mg/kg, route intraperitoneal. Conditions: in vivo. Summed up: (§3)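 Rotorod screen in trained male Kunming mice dosed ip at 30, 100 or 300 mg/kg in 0.5% methylcellulose, read at 0.5 h and 4.0 h. Mice were placed on a knurled rod 1 in. in diameter turning at 6 rpm. Impairment was failure to stay on the rod for at least 1 min in each of four trials. The value is the minimal dose affecting half or more of the mice.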

The test system of series [10] is Mus musculus. Description: Anticonvulsant activity in ip dosed Kunming mouse assessed as protection against subcutaneous pentylenetetrazole-induced seizure after 4 hrs. Type of series: functional. Particulars: read-out: MED. Summed up: as §2
Series [11] deals with Mus musculus. Description: Neurotoxicity in Kunming mouse assessed as minimal motor impairment at 300 mg/kg, ip after 0.5 hrs by rotarod test. In kind it is toxicity, organism-based. More on the design: dose 300 mg/kg, route intraperitoneal. Conditions: in vivo. Summed up:
as §3
In general terms: Falling from the rotarod earlier than controls is read as motor impairment.

Series [12] deals with Mus musculus. Description: Anticonvulsant activity in ip dosed Kunming mouse assessed as protection against maximal electroshock-induced seizure. Type of series: functional.
Series [13] has as its system Mus musculus. Description: Anticonvulsant activity in ip dosed Kunming mouse assessed as protection against subcutaneous pentylenetetrazole-induced seizure. In kind it is functional. Put shortly: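 Median effective dose in male Kunming mice, groups of 10, given a range of ip doses until at least three points fell between 10–90% seizure protection.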
Series [14] has as its system Mus musculus. Put plainly: Protective index, ratio of TD50 for ip dosed Kunming mouse to ED50 for ip dosed Kunming mouse by maximal electroshock seizure test. Type of series: functional.
The test system of series [15] is Mus musculus. Description: Protective index, ratio of TD50 for ip dosed Kunming mouse to ED50 for ip dosed Kunming mouse by subcutaneous pentylenetetrazole induced seizure test. In kind it is functional.

As usually defined, the TD50 is the dose at which the toxic effect under study appears in half of the subjects. One may read the ED50 as the dose that gives a 50% effect, or the effect in half of the subjects.

Activity calls are given as the source filed them. Where only a bound is given, the exact number is not on record here.

For `O=C1NC2(CC2c2ccc3cccc(OCc4ccccc4)c3n2)C(=O)N1c1ccccc1` (racemic), the minimal effective dose with Mus musculus [1] came out at 300 mg/kg. Further, the result with Mus musculus [2], with Mus musculus [3] and in the series with Mus musculus [4] was inactive. Besides, the MTD at 0.5 h in [5] was 300 mg/kg.

With `O=C1NC(=O)C2(CC2c2ccc3cccc(OCc4ccccc4)c3n2)N1` (racemic), the minimal effective dose in the series on Mus musculus [6] and in the series with Mus musculus [8] was 300 mg/kg throughout. Moreover, the result with Mus musculus [7] and in the series on Mus musculus [4] was inactive. Further, the MTD at 0.5 h in [5] turned out to be 300 mg/kg. Also, the Activity result with Mus musculus [9] is reported as “Non-toxic”.

As to `CN1C(=O)NC2(CC2c2ccc3cccc(OCc4ccccc4)c3n2)C1=O` (racemic), the minimal effective dose in the series on Mus musculus [6] is 100 mg/kg; in the series with Mus musculus [10], 300 mg/kg. The outcome in the series on Mus musculus [7] and in the series on Mus musculus [3] was inactive. Moreover, the Activity result in the series on Mus musculus [11] is on record as “Non-toxic”.

Consider `CCCCN1C(=O)NC2(CC2c2ccc3cccc(OCc4ccccc4)c3n2)C1=O` (racemic), for which the minimal effective dose in the series on Mus musculus [6] and with Mus musculus [10] was 300 mg/kg throughout. Moreover, the outcome in the series on Mus musculus [7] and in the series on Mus musculus [3] was inactive. Moreover, the Activity entry in the series with Mus musculus [11] and in the series on Mus musculus [9] was “Non-toxic” throughout.

With `CC(C)N1C(=O)NC2(CC2c2ccc3cccc(OCc4ccccc4)c3n2)C1=O` (racemic), the minimal effective dose stood at 300 mg/kg with Mus musculus [6], 100 mg/kg with Mus musculus [1] and 100 mg/kg in the series with Mus musculus [8]. In addition, the outcome with Mus musculus [4] was inactive. The Activity entry in the series with Mus musculus [11] and with Mus musculus [9] was “Non-toxic” each time.

On to `CCC(CO)N1C(=O)NC2(CC2c2ccc3cccc(OCc4ccccc4)c3n2)C1=O` (racemic), for which the minimal effective dose in the series with Mus musculus [6] was determined as 30 mg/kg; in the series on Mus musculus [1], 30 mg/kg; with Mus musculus [8] it was 100 mg/kg; in the series on Mus musculus [10], 300 mg/kg. Also, the TD50 at 0.5 h in series [5] turned out to be 365 mg/kg. Moreover, the Activity entry with Mus musculus [11] and with Mus musculus [9] was “Non-toxic” throughout. In addition, the ED50 in the series with Mus musculus [12] was found to be 8.6 mg/kg; in the series with Mus musculus [13], 212 mg/kg. The “Ratio TD50/ED50” value in the series with Mus musculus [14] turned out to be 26.8; in the series with Mus musculus [15], 1.7.

With `O=C1NC2(CC2c2ccc3cccc(OCc4ccccc4)c3n2)C(=O)N1C1CCCCC1` (racemic), the minimal effective dose in the series with Mus musculus [6], in the series on Mus musculus [1] and in the series on Mus musculus [8] was 300 mg/kg each time. The outcome in the series on Mus musculus [4] was inactive. Moreover, the Activity entry in the series on Mus musculus [11] was “Non-toxic”.

With `O=C1NC2(CC2c2ccc3cccc(OCc4ccccc4)c3n2)C(=O)N1Cc1ccccc1` (racemic), the minimal effective dose with Mus musculus [1] and in the series with Mus musculus [8] was 300 mg/kg each time. Also, the outcome in the series on Mus musculus [2] and with Mus musculus [4] was inactive. Besides, the Activity entry in the series with Mus musculus [11] is recorded as “Non-toxic”.

On to `Cc1ccc(N2C(=O)NC3(CC3c3ccc4cccc(OCc5ccccc5)c4n3)C2=O)cc1` (racemic), for which, in the series with Mus musculus [6], the minimal effective dose was determined as 100 mg/kg. Moreover, the outcome with Mus musculus [7], in the series on Mus musculus [3] and in the series on Mus musculus [4] was inactive. Further, in the series on Mus musculus [11], the Activity result was “Non-toxic”.

As for `COc1ccc(N2C(=O)NC3(CC3c3ccc4cccc(OCc5ccccc5)c4n3)C2=O)cc1` (racemic), the minimal effective dose in the series with Mus musculus [6] worked out at 30 mg/kg; in the series with Mus musculus [1] it was 100 mg/kg; in the series on Mus musculus [8], 300 mg/kg. In addition, in the series on Mus musculus [4], the result was inactive. Further, the TD50 at 0.5 h in series [5] came out at 433 mg/kg. Further, the Activity result with Mus musculus [11] and in the series on Mus musculus [9] was “Non-toxic” each time. Moreover, the ED50 in the series on Mus musculus [12] is 19.5 mg/kg; in the series on Mus musculus [13] it was 279 mg/kg. Moreover, the “Ratio TD50/ED50” value in the series with Mus musculus [14] turned out to be 22.2; with Mus musculus [15] it was 1.6.

As for `O=C1NC2(CC2c2ccc3cccc(OCc4ccccc4)c3n2)C(=O)N1c1ccc([N+](=O)[O-])cc1` (racemic), the minimal effective dose in the series with Mus musculus [1] and with Mus musculus [8] was 300 mg/kg each time. In addition, the outcome with Mus musculus [2] and with Mus musculus [4] was inactive. In addition, the Activity result in the series with Mus musculus [11] and with Mus musculus [9] was “Non-toxic” throughout.

In the case of `O=C1NC2(CC2c2ccc3cccc(OCc4ccccc4)c3n2)C(=O)N1c1ccc(F)cc1` (racemic), the minimal effective dose with Mus musculus [6] came to 300 mg/kg. For the same compound, the outcome in the series on Mus musculus [7], with Mus musculus [3] and in the series on Mus musculus [4] was inactive. The Activity entry in the series with Mus musculus [11] is “Non-toxic”.

Regarding `O=C1NC2(CC2c2ccc3cccc(OCc4ccccc4)c3n2)C(=O)N1c1ccc(C(F)(F)F)cc1` (racemic), the minimal effective dose with Mus musculus [6], with Mus musculus [1] and in the series with Mus musculus [10] was 300 mg/kg each time. In the series with Mus musculus [3], the outcome was inactive. Moreover, in the series on Mus musculus [11], the Activity result is given as “Non-toxic”.

Consider `O=C1NC2(CC2c2ccc3cccc(OCc4ccccc4)c3n2)C(=O)N1c1ccc(Cl)cc1` (racemic), for which the minimal effective dose with Mus musculus [6] amounted to 300 mg/kg. The result with Mus musculus [7], in the series with Mus musculus [3] and in the series with Mus musculus [4] was inactive. Moreover, the MTD at 0.5 h in series [5] was 100 mg/kg.

Regarding `O=C1NC2(CC2c2ccc3cccc(OCc4ccccc4)c3n2)C(=O)N1c1ccc(Br)cc1` (racemic), the minimal effective dose in the series on Mus musculus [1] is 300 mg/kg. In addition, the result with Mus musculus [2], in the series with Mus musculus [3] and with Mus musculus [4] was inactive. Also, in series [5], the MTD at 0.5 h amounted to 100 mg/kg.

Consider `O=C1NC2(CC2c2ccc3cccc(OCc4ccccc4)c3n2)C(=O)N1c1cc(Cl)cc(Cl)c1` (racemic), for which the result in the series with Mus musculus [2], in the series on Mus musculus [7] and with Mus musculus [4] was inactive. Further, the minimal effective dose in the series on Mus musculus [8] came out at 300 mg/kg. The MTD at 0.5 h in series [5] stood at 300 mg/kg. In addition, the Activity entry in the series with Mus musculus [9] is “Non-toxic”.

As for `NC(=O)N1c2ccccc2C=Cc2ccccc21` [CARBAMAZEPINE], the results for the ED50 in the series with Mus musculus [12] and with Mus musculus [13] were 8.8 mg/kg and greater than 100 mg/kg, respectively.

For `CCC1(C)CC(=O)NC1=O` (stereo not drawn) [ETHOSUXIMIDE], the result in the series with Mus musculus [2] and in the series with Mus musculus [7] was inactive. For the same compound, the minimal effective dose with Mus musculus [8] worked out at 100 mg/kg; with Mus musculus [10], 300 mg/kg. Besides, the Activity result in the series on Mus musculus [11] and in the series with Mus musculus [9] was “Non-toxic” each time.

With `CCC1(c2ccccc2)C(=O)NC(=O)NC1=O` [PHENOBARBITAL], the ED50 turned out to be 21.8 mg/kg in the series on Mus musculus [12] and 13.2 mg/kg in the series with Mus musculus [13].

For `O=C1NC(=O)C(c2ccccc2)(c2ccccc2)N1` [PHENYTOIN], the minimal effective dose in the series on Mus musculus [6] and in the series with Mus musculus [1] was 30 mg/kg each time. Besides, the result with Mus musculus [3] and in the series on Mus musculus [4] was inactive. For the same compound, the ED50 in the series on Mus musculus [13] is greater than 300 mg/kg.

As for `CCCC(CCC)C(=O)[O-].[Na+]` [VALPROATE SODIUM], the ED50 with Mus musculus [13] stood at 149 mg/kg.
